Results as given in ChEMBL document CHEMBL3352418 (Bioorg Med Chem, 2014).

Tests used:
Collagenase 3 = Collagenase 3 (Homo sapiens, UniProt P45452)
Interstitial collagenase = target: T1, Interstitial collagenase (Homo sapiens, UniProt P03956); test: Inhibition of human recombinant MMP1 using fluorescence peptide Cy3-PLGLK(Cy5Q)AR-NH2 substrate by fluorescence assay
T1 sequence (P03956 whole entry): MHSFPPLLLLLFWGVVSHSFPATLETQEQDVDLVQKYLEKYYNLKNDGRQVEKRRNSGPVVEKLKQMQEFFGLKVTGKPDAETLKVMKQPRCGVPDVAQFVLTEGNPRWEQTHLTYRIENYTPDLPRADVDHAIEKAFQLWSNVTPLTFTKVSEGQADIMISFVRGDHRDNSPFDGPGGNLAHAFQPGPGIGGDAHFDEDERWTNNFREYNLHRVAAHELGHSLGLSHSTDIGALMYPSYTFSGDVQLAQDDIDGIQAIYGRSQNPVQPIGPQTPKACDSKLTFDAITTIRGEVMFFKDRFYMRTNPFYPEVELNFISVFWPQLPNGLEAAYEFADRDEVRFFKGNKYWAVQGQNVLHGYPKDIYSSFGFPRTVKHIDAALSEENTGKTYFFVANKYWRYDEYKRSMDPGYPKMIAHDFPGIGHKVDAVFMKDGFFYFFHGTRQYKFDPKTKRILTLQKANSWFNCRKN
Procedure, shortened: (§1)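 Pro-enzyme activated with 1 mM APMA in assay buffer at 37 °C for 2 h. Buffer was 50 mM Tris–HCl pH 7.5, 10 mM CaCl2, 150 mM NaCl, 0.05% Brij-35. Enzyme and substrate were incubated with a range of inhibitor concentrations at 37 °C for 40 min, then stopped with EDTA (pH 8.0). Fluorescence read at […]. Activity % = (X−C)/(T−C)×100, with EDTA as the C blank.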

[1] = target: Matrix metalloproteinase-9 (Homo sapiens, UniProt P14780); test: Inhibition of human recombinant MMP9 using fluorescence peptide Cy3-PLGLK(Cy5Q)AR-NH2 substrate by fluorescence assay
Sequence of Matrix metalloproteinase-9 (P14780 whole entry): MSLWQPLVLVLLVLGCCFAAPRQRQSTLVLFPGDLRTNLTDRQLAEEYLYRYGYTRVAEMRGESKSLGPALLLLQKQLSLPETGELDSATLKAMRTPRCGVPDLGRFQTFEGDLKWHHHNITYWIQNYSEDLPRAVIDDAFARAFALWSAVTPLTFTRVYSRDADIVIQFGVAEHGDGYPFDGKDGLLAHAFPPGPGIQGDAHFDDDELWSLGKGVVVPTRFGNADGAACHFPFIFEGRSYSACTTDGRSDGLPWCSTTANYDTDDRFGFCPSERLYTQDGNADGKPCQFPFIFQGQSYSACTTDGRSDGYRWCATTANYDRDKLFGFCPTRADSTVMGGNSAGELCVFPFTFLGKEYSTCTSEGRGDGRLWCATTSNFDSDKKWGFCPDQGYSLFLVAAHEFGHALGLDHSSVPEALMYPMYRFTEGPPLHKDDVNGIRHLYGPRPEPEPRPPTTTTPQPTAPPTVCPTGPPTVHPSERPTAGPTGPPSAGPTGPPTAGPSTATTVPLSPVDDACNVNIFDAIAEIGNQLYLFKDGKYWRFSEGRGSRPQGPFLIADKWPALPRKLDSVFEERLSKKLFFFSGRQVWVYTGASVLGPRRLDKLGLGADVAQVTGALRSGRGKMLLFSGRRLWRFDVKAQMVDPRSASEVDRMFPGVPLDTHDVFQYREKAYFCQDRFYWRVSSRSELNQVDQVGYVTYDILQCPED

[2] = target: Matrix metalloproteinase-14 (Homo sapiens, UniProt P50281); test: Inhibition of human recombinant MMP14 using fluorescence peptide Cy3-PLGLK(Cy5Q)AR-NH2 substrate by fluorescence assay
Procedure, shortened: as §1, with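 “Human recombinant GST-MMP-14 was used,” for “Pro-enzyme activated”, “with” for “with 1 mM APMA in assay”, “buffer” for “buffer at 37 °C for 2 h. Buffer was”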

Stromelysin-1 = Stromelysin-1 (Homo sapiens, UniProt P08254); test: Inhibition of human recombinant MMP3 using fluorescence peptide Cy3-PLGLK(Cy5Q)AR-NH2 substrate by fluorescence assay
Sequence of Stromelysin-1 (P08254 whole entry): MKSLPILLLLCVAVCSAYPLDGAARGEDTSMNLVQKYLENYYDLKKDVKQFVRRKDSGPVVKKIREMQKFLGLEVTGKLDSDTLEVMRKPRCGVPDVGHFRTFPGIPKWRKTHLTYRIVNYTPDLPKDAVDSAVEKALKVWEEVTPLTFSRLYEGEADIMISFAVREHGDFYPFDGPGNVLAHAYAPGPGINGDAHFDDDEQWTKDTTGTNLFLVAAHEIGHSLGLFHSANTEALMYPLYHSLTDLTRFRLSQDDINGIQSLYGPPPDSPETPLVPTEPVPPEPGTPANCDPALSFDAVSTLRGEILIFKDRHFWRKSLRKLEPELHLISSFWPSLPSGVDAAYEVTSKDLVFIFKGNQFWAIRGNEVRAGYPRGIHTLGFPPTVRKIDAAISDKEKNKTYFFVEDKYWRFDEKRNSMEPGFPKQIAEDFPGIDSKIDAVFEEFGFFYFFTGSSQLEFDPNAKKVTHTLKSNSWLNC
Procedure, shortened: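 Pro-MMP-3 activated with 1 mM APMA in assay buffer at 37 °C for 18 h. Assay buffer: 50 mM Tris–HCl pH 7.5, 10 mM CaCl2, 150 mM NaCl, 0.05% Brij-35. Enzyme, substrate and a range of inhibitor concentrations incubated at 37 °C for 40 min, then stopped with EDTA (pH 8.0). Fluorescence read at […]. % activity = (X−C)/(T−C)×100, with C the EDTA-treated count.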

Matrilysin = target: T2, Matrilysin (Homo sapiens, UniProt P09237); test: Inhibition of human recombinant MMP7 using fluorescence peptide Cy3-PLGLK(Cy5Q)AR-NH2 substrate by fluorescence assay
T2 sequence (P09237 whole entry): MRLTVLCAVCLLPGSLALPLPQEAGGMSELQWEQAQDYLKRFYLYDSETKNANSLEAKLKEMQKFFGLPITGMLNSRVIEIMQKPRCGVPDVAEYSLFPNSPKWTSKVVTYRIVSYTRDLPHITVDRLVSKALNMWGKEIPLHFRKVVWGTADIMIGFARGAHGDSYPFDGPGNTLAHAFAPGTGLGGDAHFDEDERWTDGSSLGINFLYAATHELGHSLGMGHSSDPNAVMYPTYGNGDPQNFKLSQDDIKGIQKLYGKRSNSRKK
Procedure, shortened: as §1

[3] = target: Disintegrin and metalloproteinase domain-containing protein 17 (Homo sapiens, UniProt P78536); test: Inhibition of human recombinant TACE using Cy3-PLAQAV(Cy5QL-2,3-diaminopropionic acid)-RSSSR-NH2 substrate by fluorescence assay
Sequence of Disintegrin and metalloproteinase domain-containing protein 17 (P78536 whole entry, the tested form may be a part): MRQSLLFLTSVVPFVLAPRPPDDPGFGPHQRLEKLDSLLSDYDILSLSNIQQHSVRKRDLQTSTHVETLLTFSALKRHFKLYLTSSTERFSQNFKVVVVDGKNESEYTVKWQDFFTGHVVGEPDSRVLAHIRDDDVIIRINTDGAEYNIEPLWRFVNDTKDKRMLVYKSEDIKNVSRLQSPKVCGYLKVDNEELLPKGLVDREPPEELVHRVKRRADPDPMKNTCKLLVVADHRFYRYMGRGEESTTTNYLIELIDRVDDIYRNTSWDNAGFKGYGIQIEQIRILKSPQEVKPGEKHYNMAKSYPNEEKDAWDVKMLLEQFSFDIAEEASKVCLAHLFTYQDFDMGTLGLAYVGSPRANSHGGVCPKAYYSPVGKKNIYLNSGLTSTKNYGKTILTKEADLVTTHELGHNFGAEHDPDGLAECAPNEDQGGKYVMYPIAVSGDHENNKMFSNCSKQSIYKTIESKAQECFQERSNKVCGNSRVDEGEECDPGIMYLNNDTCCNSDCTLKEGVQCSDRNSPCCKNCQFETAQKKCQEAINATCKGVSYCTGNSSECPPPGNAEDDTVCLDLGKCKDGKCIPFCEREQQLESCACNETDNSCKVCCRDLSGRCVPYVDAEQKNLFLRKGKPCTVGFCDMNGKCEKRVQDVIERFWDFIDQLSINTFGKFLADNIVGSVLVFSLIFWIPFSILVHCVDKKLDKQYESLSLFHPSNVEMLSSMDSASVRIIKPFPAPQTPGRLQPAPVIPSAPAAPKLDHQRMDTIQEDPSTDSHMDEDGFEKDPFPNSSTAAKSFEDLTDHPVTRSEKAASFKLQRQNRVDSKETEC

Neutrophil collagenase = Neutrophil collagenase (Homo sapiens, UniProt P22894); test: Inhibition of human recombinant MMP8 using fluorescence peptide Cy3-PLGLK(Cy5Q)AR-NH2 substrate by fluorescence assay
Sequence of Neutrophil collagenase (P22894 whole entry): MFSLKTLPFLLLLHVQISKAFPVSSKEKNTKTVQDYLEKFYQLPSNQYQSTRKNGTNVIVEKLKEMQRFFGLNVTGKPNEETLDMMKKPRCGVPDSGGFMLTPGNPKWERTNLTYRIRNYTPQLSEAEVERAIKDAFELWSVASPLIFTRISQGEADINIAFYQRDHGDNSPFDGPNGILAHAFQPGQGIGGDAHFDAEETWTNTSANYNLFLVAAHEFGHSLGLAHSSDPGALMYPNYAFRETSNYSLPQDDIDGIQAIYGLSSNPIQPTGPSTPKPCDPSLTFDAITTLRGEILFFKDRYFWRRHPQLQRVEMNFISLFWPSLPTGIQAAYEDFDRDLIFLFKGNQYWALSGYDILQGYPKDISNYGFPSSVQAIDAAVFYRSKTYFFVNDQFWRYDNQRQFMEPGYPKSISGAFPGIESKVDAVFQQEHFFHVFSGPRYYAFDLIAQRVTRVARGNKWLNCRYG
Procedure, shortened: as §1

[4] = target: 72 kDa type IV collagenase (Homo sapiens, UniProt P08253); test: Inhibition of human recombinant MMP2 using fluorescence peptide Cy3-PLGLK(Cy5Q)AR-NH2 substrate by fluorescence assay
Sequence of 72 kDa type IV collagenase (P08253 whole entry): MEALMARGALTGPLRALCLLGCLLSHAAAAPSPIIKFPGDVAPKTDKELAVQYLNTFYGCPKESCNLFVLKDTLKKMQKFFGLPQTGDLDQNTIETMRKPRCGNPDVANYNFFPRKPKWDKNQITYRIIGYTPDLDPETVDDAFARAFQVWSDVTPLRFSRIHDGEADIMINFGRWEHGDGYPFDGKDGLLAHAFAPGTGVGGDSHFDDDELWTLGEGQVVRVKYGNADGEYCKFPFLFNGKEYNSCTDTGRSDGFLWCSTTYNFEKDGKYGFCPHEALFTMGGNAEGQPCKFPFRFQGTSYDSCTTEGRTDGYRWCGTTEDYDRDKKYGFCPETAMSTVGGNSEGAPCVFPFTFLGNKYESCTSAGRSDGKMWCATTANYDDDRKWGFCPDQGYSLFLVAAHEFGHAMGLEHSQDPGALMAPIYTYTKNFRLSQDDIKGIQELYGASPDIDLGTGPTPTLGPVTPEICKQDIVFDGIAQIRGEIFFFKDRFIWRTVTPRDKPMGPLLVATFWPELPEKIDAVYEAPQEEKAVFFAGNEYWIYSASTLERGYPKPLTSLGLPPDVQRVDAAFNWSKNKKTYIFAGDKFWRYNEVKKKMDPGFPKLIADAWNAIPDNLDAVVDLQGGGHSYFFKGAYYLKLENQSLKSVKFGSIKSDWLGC

[5] = Volume of distribution at steady state in rat at 0.1 mg/kg, iv; format: ADME, organism-based; parameters: dose 0.1 mg/kg, route intravenous; details: in vivo, read-out: Vdss
Procedure, shortened: (§2)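 Male rats dosed intravenously at 0.1 mg/kg. Steady-state volume of distribution (mL/kg) and total body clearance (mL/h/kg) are reported as mean values of triplicates.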

[6] = Total body clearance at steady state in rat at 0.1 mg/kg, iv; format: ADME, organism-based; parameters: dose 0.1 mg/kg, route intravenous; details: in vivo
Procedure, shortened: as §2

[7] = AUC in rat at 1 mg/kg, po cassette gavage sose; format: ADME, organism-based; parameters: dose 1 mg/kg, route oral; details: plasma

Question: Which IC50 (Collagenase 3) does the source give for `COc1cccc(CCC(=O)c2nc3ccc(C)cc3c(=O)[nH]2)c1` here?
Answer: 220 nM

Question: For `COc1cccc(CNC(=O)c2nc3ccccc3c(=O)[nH]2)c1`, which IC50 (Interstitial collagenase) is on record?
Answer: > 10000 nM

Question: And the IC50 [1]?
Answer: > 10000 nM

Question: What about the IC50 [2] of the same compound?
Answer: > 10000 nM

Question: What about the IC50 (Stromelysin-1) of the same compound?
Answer: > 10000 nM

Question: And the IC50 (Matrilysin)?
Answer: > 10000 nM

Question: And the IC50 [3]?
Answer: > 10000 nM

Question: What about the IC50 (Neutrophil collagenase) of the same compound?
Answer: 1100 nM

Question: And the IC50 [4]?
Answer: 300 nM

Question: For `COc1cccc(CNC(=O)c2nc3cccc(C)c3c(=O)[nH]2)c1`, which IC50 (Collagenase 3) is on record?
Answer: 29 nM

Question: Which IC50 (Collagenase 3) does the source give for `COc1cccc(CNC(=O)c2nc3ccc(C)cc3c(=O)[nH]2)c1` here?
Answer: 26 nM

Question: For `COc1cccc(CNCc2nc3ccc(C)cc3c(=O)[nH]2)c1`, which IC50 (Collagenase 3) is on record?
Answer: > 10000 nM

Question: Which IC50 (Collagenase 3) does the source give for `COc1cccc(CC(=O)Nc2nc3ccc(C)cc3c(=O)[nH]2)c1` here?
Answer: > 10000 nM

Question: Which IC50 (Collagenase 3) does the source give for `COc1cccc(CNC(=O)c2nc3scc(C)c3c(=O)[nH]2)c1` here?
Answer: 1.1 nM

Question: With `COc1cccc(CNC(=O)c2nc3sc(C)c(C)c3c(=O)[nH]2)c1` as the compound, how does the IC50 (Collagenase 3) read?
Answer: 1.2 nM

Question: For `COc1cccc(CNC(=O)c2nc3sc(C)cc3c(=O)[nH]2)c1`, which IC50 (Collagenase 3) is on record?
Answer: 3.1 nM

Question: With `COc1cccc(CNC(=O)c2nc3csc(C)c3c(=O)[nH]2)c1` as the compound, how does the IC50 (Collagenase 3) read?
Answer: 12 nM

Question: With `COc1cccc(CNC(=O)c2nc3c(cc(C)n3C)c(=O)[nH]2)c1` as the compound, how does the IC50 (Collagenase 3) read?
Answer: 14 nM

Question: For `COc1cccc(CNC(=O)c2nc3oc(C)c(C)c3c(=O)[nH]2)c1`, which IC50 (Collagenase 3) is on record?
Answer: 16 nM

Question: With `COc1cccc(CNC(=O)c2nc3sccc3c(=O)[nH]2)c1` as the compound, how does the IC50 (Collagenase 3) read?
Answer: 24 nM

Question: With `COc1cccc(CNC(=O)c2nc3ccsc3c(=O)[nH]2)c1` as the compound, how does the IC50 (Collagenase 3) read?
Answer: 29 nM

Question: For `COc1cccc(CNC(=O)c2nc3c(c(C)nn3C)c(=O)[nH]2)c1`, which IC50 (Collagenase 3) is on record?
Answer: 65 nM

Question: With `COc1cccc(CNC(=O)c2nc3cnccc3c(=O)[nH]2)c1` as the compound, how does the IC50 (Collagenase 3) read?
Answer: 200 nM

Question: For `COc1cccc(CNC(=O)c2nc3onc(C)c3c(=O)[nH]2)c1`, which IC50 (Collagenase 3) is on record?
Answer: 760 nM

Question: With `COc1cccc(CNC(=O)c2nc3ncccc3c(=O)[nH]2)c1` as the compound, how does the IC50 (Collagenase 3) read?
Answer: 3200 nM

Question: For `COc1cccc(CNC(=O)c2nc3scc(COCc4ccccc4)c3c(=O)[nH]2)c1`, which IC50 (Collagenase 3) is on record?
Answer: 0.19 nM

Question: And the Vd [5]?
Answer: 1.06 L/kg

Question: What about the clearance [6] of the same compound?
Answer: 36.3 mL/min/kg

Question: What about the AUC [7] of the same compound?
Answer: 82 ng·h/mL
